Residue numbers refer to the chain shown, from its start. The source made the active and inactive calls. The rule behind the calls is not given here.
Experiments:
[1] = target: T1, Protein phosphatase methylesterase 1 (Homo sapiens) (UniProt Q9Y570); test: Inhibition of PME1 overexpressed in HEK293T cells assessed as increase in methylated PP2A level at 20 uM after 1 hr by Western blot analysis; assay type: cell-based; settings: HEK-293T
T1 sequence (whole entry): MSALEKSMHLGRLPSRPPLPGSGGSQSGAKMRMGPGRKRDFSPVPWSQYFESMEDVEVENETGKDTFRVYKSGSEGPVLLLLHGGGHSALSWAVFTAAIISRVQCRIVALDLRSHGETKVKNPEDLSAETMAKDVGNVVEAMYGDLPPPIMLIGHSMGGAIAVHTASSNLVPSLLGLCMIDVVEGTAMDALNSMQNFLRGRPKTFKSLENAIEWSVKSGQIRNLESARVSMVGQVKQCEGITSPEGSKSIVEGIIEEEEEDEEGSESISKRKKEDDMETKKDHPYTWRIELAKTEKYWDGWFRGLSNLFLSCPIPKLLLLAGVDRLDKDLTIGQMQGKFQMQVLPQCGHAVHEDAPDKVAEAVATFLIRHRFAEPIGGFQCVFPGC
Method in brief: (§1)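 HEK 293T cells, either stably overexpressing PME-1 or untransfected, treated in medium for 1 h at 37 °C. Total cell extract (2 mg/mL) run on reducing SDS-PAGE (10%) and blotted with demethylated-specific (4b7), methylated-specific (2A10) and total PP2A antibodies, imaged by infrared fluorescence. Mean ± SEM, n = 3, compared against DMSO-treated cells.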

[2] = target: T1, Protein phosphatase methylesterase 1 (Homo sapiens); test: Inhibition of PME1 overexpressed in HEK293T cells assessed as reduction in demethylated PP2A level at 20 uM after 1 hr by Western blot analysis relative to control; assay type: cell-based; settings: HEK-293T; method in brief: as §1
[3] = target: T2, Protein phosphatase methylesterase 1 (Mus musculus, UniProt Q8BVQ5); test: Inhibition of PME1 binding to FP-rhodamine in mouse brain soluble proteome after 45 mins by gel-based competitive activity-based protein profiling assay
T2 sequence (Q8BVQ5 whole entry): T1 sequence (whole entry) with S42T, S114G, P123S, I150V, S167A, S168A, I268V, S269N

[4] = target: Acylamino-acid-releasing enzyme (Mus musculus) (UniProt Q8R146); test: Inhibition of acyl peptide hydrolase binding to FP-rhodamine in mouse brain soluble proteome at 50 uM after 30 mins by […] activity-based protein profiling assay relative to control; assay type: tissue-based
[5] = target: T3, Protein phosphatase methylesterase 1 (Mus musculus) (UniProt Q8BVQ5); test: Inhibition of PME1 binding to FP-rhodamine in mouse brain soluble proteome at 20 uM after 30 mins by […] activity-based protein profiling assay relative to control; assay type: tissue-based
T3 sequence (whole entry): T1 sequence (whole entry) with S42T, S114G, P123S, I150V, S167A, S168A, I268V, S269N

[6] = target: Prolyl endopeptidase (Mus musculus) (UniProt Q9QUR6); test: Inhibition of prolyl endopeptidase binding to FP-rhodamine in mouse brain soluble proteome at 50 uM after 30 mins by […] activity-based protein profiling assay relative to control; assay type: tissue-based
[7] = target: T1, Protein phosphatase methylesterase 1 (Homo sapiens); test: Inhibition of PME1 expressed in untransfected HEK293T cells assessed as reduction in demethylated PP2A level at 500 nM after 1 hr by Western blot analysis; assay type: cell-based; settings: HEK-293T; method in brief: as §1
[8] = target: T1, Protein phosphatase methylesterase 1 (Homo sapiens); test: Inhibition of PME1-based PP2A […] in human HEK293T cells at 50 uM after 3 hrs by Western blot analysis; assay type: cell-based; settings: HEK-293T
[9] = target: Acylamino-acid-releasing enzyme (Homo sapiens) (UniProt P13798); test: Inhibition of acyl peptide hydrolase binding to FP-rhodamine in human HEK293T cells at 0.5 to 50 uM after 30 mins by […] activity-based protein profiling assay; settings: HEK-293T
[10] = target: Protein phosphatase methylesterase 1 (Homo sapiens, UniProt Q9Y570); test: Inhibition of PME1 binding to FP-rhodamine in human MDA-MB-231 cells after 45 mins by gel-based competitive activity-based protein profiling assay

Sequence of Prolyl endopeptidase (Mus musculus) (Q9QUR6 whole entry, looked up): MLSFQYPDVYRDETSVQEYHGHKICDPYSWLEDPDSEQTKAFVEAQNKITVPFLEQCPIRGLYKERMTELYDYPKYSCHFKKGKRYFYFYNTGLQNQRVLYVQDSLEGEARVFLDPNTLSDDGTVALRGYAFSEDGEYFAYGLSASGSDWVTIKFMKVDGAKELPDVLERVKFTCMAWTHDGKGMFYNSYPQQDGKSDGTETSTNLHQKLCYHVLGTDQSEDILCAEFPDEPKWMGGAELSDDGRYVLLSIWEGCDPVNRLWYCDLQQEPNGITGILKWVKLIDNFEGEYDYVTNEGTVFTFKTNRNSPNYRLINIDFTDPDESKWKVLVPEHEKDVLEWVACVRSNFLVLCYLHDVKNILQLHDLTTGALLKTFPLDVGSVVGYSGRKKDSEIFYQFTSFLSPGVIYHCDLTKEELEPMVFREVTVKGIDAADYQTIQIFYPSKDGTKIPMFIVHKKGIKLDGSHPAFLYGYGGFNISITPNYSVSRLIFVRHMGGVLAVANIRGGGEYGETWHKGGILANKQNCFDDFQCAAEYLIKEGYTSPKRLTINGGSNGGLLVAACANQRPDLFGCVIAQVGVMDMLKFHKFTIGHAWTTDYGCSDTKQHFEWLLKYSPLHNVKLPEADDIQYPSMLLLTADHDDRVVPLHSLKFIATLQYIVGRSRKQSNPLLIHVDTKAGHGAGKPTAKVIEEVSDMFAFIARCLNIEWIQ
Sequence of Acylamino-acid-releasing enzyme (Mus musculus) (Q8R146 whole entry): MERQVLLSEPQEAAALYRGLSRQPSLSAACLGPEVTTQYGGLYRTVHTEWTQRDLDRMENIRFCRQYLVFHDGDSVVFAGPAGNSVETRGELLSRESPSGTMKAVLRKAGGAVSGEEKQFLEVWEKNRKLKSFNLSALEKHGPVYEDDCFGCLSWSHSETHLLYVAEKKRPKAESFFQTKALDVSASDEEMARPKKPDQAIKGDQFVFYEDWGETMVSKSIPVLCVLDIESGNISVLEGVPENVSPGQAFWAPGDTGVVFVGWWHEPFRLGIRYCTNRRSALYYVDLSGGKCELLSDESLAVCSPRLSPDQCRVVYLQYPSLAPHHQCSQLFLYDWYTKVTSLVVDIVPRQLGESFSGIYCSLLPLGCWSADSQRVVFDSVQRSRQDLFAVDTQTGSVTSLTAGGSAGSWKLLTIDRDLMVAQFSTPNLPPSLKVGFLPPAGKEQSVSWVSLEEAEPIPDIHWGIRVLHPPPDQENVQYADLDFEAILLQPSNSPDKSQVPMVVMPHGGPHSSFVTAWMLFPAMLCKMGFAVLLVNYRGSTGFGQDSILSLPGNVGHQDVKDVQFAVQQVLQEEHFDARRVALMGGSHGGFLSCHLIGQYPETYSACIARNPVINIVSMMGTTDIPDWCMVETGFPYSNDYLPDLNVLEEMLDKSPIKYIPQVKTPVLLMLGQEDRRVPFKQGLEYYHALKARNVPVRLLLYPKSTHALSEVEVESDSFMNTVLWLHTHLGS
Sequence of Acylamino-acid-releasing enzyme (Homo sapiens) (P13798 whole entry): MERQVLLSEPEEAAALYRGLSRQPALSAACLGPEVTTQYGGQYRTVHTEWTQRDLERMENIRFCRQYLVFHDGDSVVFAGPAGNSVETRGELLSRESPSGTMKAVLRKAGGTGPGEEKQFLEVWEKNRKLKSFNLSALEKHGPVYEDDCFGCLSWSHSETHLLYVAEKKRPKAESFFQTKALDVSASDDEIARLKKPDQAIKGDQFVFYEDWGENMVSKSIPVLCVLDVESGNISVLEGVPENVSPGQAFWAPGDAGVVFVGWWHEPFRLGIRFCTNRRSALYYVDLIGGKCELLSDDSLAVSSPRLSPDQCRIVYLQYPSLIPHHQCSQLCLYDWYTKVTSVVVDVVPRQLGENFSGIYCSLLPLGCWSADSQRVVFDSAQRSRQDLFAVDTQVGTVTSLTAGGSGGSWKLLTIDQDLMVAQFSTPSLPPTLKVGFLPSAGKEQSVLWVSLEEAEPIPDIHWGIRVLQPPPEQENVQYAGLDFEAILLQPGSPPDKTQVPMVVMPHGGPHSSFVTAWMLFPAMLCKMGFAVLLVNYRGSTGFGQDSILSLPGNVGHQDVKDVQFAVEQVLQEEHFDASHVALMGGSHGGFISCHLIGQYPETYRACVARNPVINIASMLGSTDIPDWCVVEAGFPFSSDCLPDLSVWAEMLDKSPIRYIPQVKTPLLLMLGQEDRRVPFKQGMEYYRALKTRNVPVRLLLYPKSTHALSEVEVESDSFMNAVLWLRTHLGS

Structure (SMILES) | IC50 [3] | inhibition [5] | also measured
N#C/C(=C\c1cccn1S(=O)(=O)c1cccc(C#N)c1)S(=O)(=O)c1ccc(F)cc1 | 0.64 µM |  | inhibition [1]: Active; inhibition [2]: 80%
N#C/C(=C\c1cccn1S(=O)(=O)c1ccccc1)S(=O)(=O)c1ccccc1 | > 20 µM |  | 
CS(=O)(=O)/C(C#N)=C/c1cccn1S(=O)(=O)c1ccc(Cl)cc1 |  |  | inhibition [4]: > 50%
CS(=O)(=O)/C(C#N)=C/c1cccn1S(=O)(=O)c1c(F)c(F)c(F)c(F)c1F | > 20 µM |  | 
N#CC(C#N)=Cc1cccn1S(=O)(=O)c1ccccc1 |  | 50% | 
CS(=O)(=O)C(=Cc1cccn1S(=O)(=O)c1ccccc1)S(C)(=O)=O |  | 0% | inhibition [6]: > 50%
COC(=O)N1C(=O)[C@](c2ccccc2)(C2CCCC2)N1C(=O)OC |  |  | inhibition [7]: Active
CS(=O)(=O)/C(C#N)=C/c1cccn1S(=O)(=O)c1ccc([N+](=O)[O-])cc1 | 3 µM |  | 
CS(=O)(=O)C(C#N)Cc1cccn1S(=O)(=O)c1ccccc1 (stereo unspecified) |  | 0% | 
CC(C)(C)S(=O)(=O)/C(C#N)=C/c1cccn1S(=O)(=O)c1cccc(C#N)c1 | 3.4 µM |  | 
CS(=O)(=O)/C(=C/c1cccn1S(=O)(=O)c1ccccc1)CN |  | 0% | 
CC(C)(C)S(=O)(=O)/C(C#N)=C/c1cccn1S(=O)(=O)c1ccccc1 | 6.8 µM |  | 

Further lines, with some results ahead:

IC50 [3] | inhibition [5] | Structure (SMILES) | also measured
 | 0% | CS(=O)(=O)/C(C#N)=C/c1ccc[nH]1 | 
 | 0% | CS(=O)(=O)/C(C#N)=C/c1ccccc1 | 
2.5 µM |  | CS(=O)(=O)/C(C#N)=C/c1cccn1S(=O)(=O)c1cccc(C#N)c1 | 
4 µM |  | CS(=O)(=O)/C(C#N)=C/c1cccn1S(=O)(=O)c1ccc(C#N)cc1 | inhibition [6]: > 50%
 | 0% | CS(=O)(=O)/C(C#N)=C/c1ccc([N+](=O)[O-])cc1 | 
 | 90% | CS(=O)(=O)/C(C#N)=C/c1cccn1S(=O)(=O)c1ccccc1 | inhibition [4]: > 50%; inhibition [8]: Active; inhibition [9]: Active; IC50 [10]: 10.8 µM

From ChEMBL document CHEMBL2203175, “Discovery and optimization of sulfonyl acrylonitriles as selective, covalent inhibitors of protein phosphatase methylesterase-1” (J Med Chem, 2011)
